From ChEMBL document CHEMBL4270630

Legend:
MDCK = assay: Cytotoxicity against MDCK cells assessed as reduction in cell viability after 3 days by MTS assay; type: cell-based, Canis lupus familiaris; settings: dog, mdck, 72 h
H3N2 subtype [1] = assay: Antiviral activity against Influenza A virus A/HK/7/87(H3N2) infected in MDCK cells after 3 days by MTS assay; type: functional, organism-based; settings: A/Hong Kong/7/1987(H3N2), 72 h
In short: (§1)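 Semi-confluent MDCK cells were infected at an MOI of 0.0004 PFU/cell in Ultra-MDCK infection medium with 2 μg/mL TPCK-trypsin, together with compounds. After 3 days at 35 °C, CPE was scored by microscopy and confirmed by MTS formazan viability. EC50 is the concentration giving 50% inhibition of virus-induced CPE. Values are means of two to five independent tests.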

Influenza A virus [2] = assay: Antiviral activity against Influenza A virus A/PR/8/34(H1N1) infected in MDCK cells assessed as reduction in virus-induced cytopathic effect after 3 days by microscopic method; type: functional, organism-based, A/Puerto Rico/8/1934(H1N1); in short: as §1
Influenza A virus [3] = assay: Antiviral activity against Influenza A virus A/Virginia/ATCC3/2009(H1N1pdm) infected in MDCK cells assessed as reduction in virus-induced cytopathic effect after 3 days by microscopic method; type: functional, organism-based, Influenza A virus (A/Virginia/03/2009(H1N1)); settings: 72 h; in short: as §1
Influenza B virus [4] = assay: Antiviral activity against Influenza B virus B/HK/05/72 infected in MDCK cells after 3 days by MTS assay; type: functional, organism-based; settings: B/Hong Kong/05/1972, MDCK, 72 h; in short: as §1
Influenza A virus [5] = assay: Antiviral activity against Influenza A virus A/Virginia/ATCC3/2009(H1N1pdm) infected in MDCK cells after 3 days by MTS assay; type: functional, organism-based, Influenza A virus (A/Virginia/03/2009(H1N1)); settings: 72 h; in short: as §1
Influenza B virus [6] = assay: Antiviral activity against Influenza B virus B/HK/05/72 infected in MDCK cells assessed as reduction in virus-induced cytopathic effect after 3 days by microscopic method; type: functional, organism-based; settings: B/Hong Kong/05/1972, MDCK, 72 h; in short: as §1
Influenza A virus [7] = assay: Antiviral activity against Influenza A virus A/PR/8/34(H1N1) infected in MDCK cells after 3 days by MTS assay; type: functional, organism-based, A/Puerto Rico/8/1934(H1N1); in short: as §1
H3N2 subtype [8] = assay: Antiviral activity against Influenza A virus A/HK/7/87(H3N2) infected in MDCK cells assessed as reduction in virus-induced cytopathic effect after 3 days by microscopic method; type: functional, organism-based; settings: A/Hong Kong/7/1987(H3N2), 72 h; in short: as §1
[9] = Cytotoxicity against MDCK cells assessed as alteration in cell morphology after 3 days by microscopic method; type: cell-based, Canis lupus familiaris; settings: dog
In short: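 Mock-infected MDCK cells were treated with compounds in parallel with the antiviral assay, 3 days at 35 °C. MCC is the concentration causing minimal change in cell morphology by microscopy. CC50 is the 50% cytotoxic concentration by MTS formazan viability assay.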

Influenza B virus [10] = assay: Antiviral activity against Influenza B virus B/Ned/537/05 infected in MDCK cells assessed as reduction in virus-induced cytopathic effect after 3 days by microscopic method; type: functional, organism-based; settings: B/Ned/537/05, MDCK, 72 h
In short: (§2)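 Semi-confluent MDCK cells were infected at an MOI of 0.0004 PFU/cell in Ultra-MDCK infection medium with 2 μg/mL TPCK-trypsin, together with compounds. After 3 days at 35 °C, CPE was scored by microscopy and confirmed by MTS formazan viability. Values are means of two to five independent tests.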

Influenza B virus [11] = assay: Antiviral activity against Influenza B virus B/Ned/537/05 infected in MDCK cells after 3 days by MTS assay; type: functional, organism-based; settings: B/Ned/537/05, MDCK, 72 h; in short: as §2
[12] = Influenza A virus, A/Puerto Rico/8/1934(H1N1), MDCK, 72 h

Row | Structure (SMILES) | CC50 (MDCK) | EC50 (H3N2 subtype [1]) | EC50 (Influenza A virus [2]; [12]) | EC50 (Influenza A virus [3]) | EC50 (Influenza B virus [4]) | EC50 (Influenza A virus [5]) | EC50 (Influenza B virus [6]) | EC50 (Influenza A virus [7]; [12]) | EC50 (H3N2 subtype [8]) | MCC at 72 h [9] | EC50 (Influenza B virus [10]) | EC50 (Influenza B virus [11]) | EC50 (Influenza A virus [2]; mdck) | EC50 (Influenza A virus [7]; mdck)
1 | CCCCCCCCCCCCSC1=C(SCCCCCCCCCCCC)C(=O)N(Cc2cn(C3C(=O)N[C@@H]4Cc5ccc(c(Cl)c5)Oc5cc6cc(c5O)Oc5ccc(cc5Cl)[C@@H](O[C@@H]5O[C@H](CO)[C@@H](O)[C@H](O)[C@H]5NC(C)=O)[C@H]5NC(=O)[C@H](NC(O)[C@@H]6NC(=O)[C@@H](NC4=O)c4cc(O)cc(c4)Oc4cc3ccc4O)c3ccc(O)c(c3)-c3c(O)cc(O)cc3[C@H](C(=O)O)NC5=O)nn2)C1=O (stereo not given in full) | 75 µM | > 100 µM | > 100 µM | > 100 µM | > 100 µM | > 100 µM | > 100 µM | > 100 µM | > 100 µM | 100 µM |  |  |  | 
2 | CC(=O)N[C@H]1[C@H](O[C@@H]2c3ccc(c(Cl)c3)Oc3cc4cc(c3O)Oc3ccc(cc3Cl)C[C@H]3NC(=O)C(n5cc(COCCOCCOCCOCCN6C(=O)C(SCCOCCOCCOCCO)=C(SCCOCCOCCOCCO)C6=O)nn5)c5ccc(O)c(c5)Oc5cc(O)cc(c5)[C@H](NC3=O)C(=O)N[C@H]4C(O)N[C@H]3C(=O)N[C@H]2C(=O)N[C@@H](C(=O)O)c2cc(O)cc(O)c2-c2cc3ccc2O)O[C@H](CO)[C@@H](O)[C@@H]1O (stereo not given in full) | ≥ 32 µM | 23 µM | > 100 µM | > 100 µM |  | > 100 µM |  | > 100 µM | > 100 µM | > 100 µM | > 100 µM | 42 µM |  | 
3 | CCCCCCCCCCCCSC1=C(SCCC)C(=O)N([C@H]2C(=O)N[C@@H]3Cc4ccc(c(Cl)c4)Oc4cc5cc(c4O)Oc4ccc(cc4Cl)[C@@H](O[C@@H]4O[C@H](CO)[C@@H](O)[C@H](O)[C@H]4NC(C)=O)[C@H]4NC(=O)[C@H](NC(O)[C@@H]5NC(=O)[C@@H](NC3=O)c3cc(O)cc(c3)Oc3cc2ccc3O)c2ccc(O)c(c2)-c2c(O)cc(O)cc2[C@H](C(=O)O)NC4=O)C1=O (stereo not given in full) | 29 µM | 6.8 µM | > 100 µM | 5.1 µM |  | 8.2 µM |  | 10 µM | 7.3 µM | ≥ 20 µM | 8.9 µM | 7.3 µM |  | 
4 | CCCCCCCCCCCCSC1=C(SCCCCCCCCCCCC)C(=O)N(CCOCCOCCOCCOCc2cn(C3C(=O)N[C@@H]4Cc5ccc(c(Cl)c5)Oc5cc6cc(c5O)Oc5ccc(cc5Cl)[C@@H](O[C@@H]5O[C@H](CO)[C@@H](O)[C@H](O)[C@H]5NC(C)=O)[C@H]5NC(=O)[C@H](NC(O)[C@@H]6NC(=O)[C@@H](NC4=O)c4cc(O)cc(c4)Oc4cc3ccc4O)c3ccc(O)c(c3)-c3c(O)cc(O)cc3[C@H](C(=O)O)NC5=O)nn2)C1=O (stereo not given in full) | 79 µM | 2.4 µM | > 100 µM | > 100 µM |  | 2.8 µM |  | 13 µM | > 100 µM | 20 µM | > 100 µM | > 100 µM |  | 
5 | CCCSC1=C(SCCC)C(=O)N(CCOCCOCCOCCOCc2cn(C3C(=O)N[C@@H]4Cc5ccc(c(Cl)c5)Oc5cc6cc(c5O)Oc5ccc(cc5Cl)[C@@H](O[C@@H]5O[C@H](CO)[C@@H](O)[C@H](O)[C@H]5NC(C)=O)[C@H]5NC(=O)[C@H](NC(O)[C@@H]6NC(=O)[C@@H](NC4=O)c4cc(O)cc(c4)Oc4cc3ccc4O)c3ccc(O)c(c3)-c3c(O)cc(O)cc3[C@H](C(=O)O)NC5=O)nn2)C1=O (stereo not given in full) | 38 µM | ≤ 7.8 µM | > 100 µM | > 100 µM | > 100 µM | 7.8 µM | > 100 µM | > 100 µM | 6.2 µM | 20 µM |  |  |  | 
6 | NC(=O)c1ncn([C@@H]2O[C@H](CO)[C@@H](O)[C@H]2O)n1 [RIBAVIRIN] |  | 5.9 µM |  |  |  |  |  |  | 13 µM | > 100 µM |  |  | 8.4 µM | 9.1 µM
7 | CCCCCCCCSC1=C(SCCCCCCCC)C(=O)N(CCOCCOCCOCCOCc2cn(C3C(=O)N[C@@H]4Cc5ccc(c(Cl)c5)Oc5cc6cc(c5O)Oc5ccc(cc5Cl)[C@@H](O[C@@H]5O[C@H](CO)[C@@H](O)[C@H](O)[C@H]5NC(C)=O)[C@H]5NC(=O)[C@H](NC(O)[C@@H]6NC(=O)[C@@H](NC4=O)c4cc(O)cc(c4)Oc4cc3ccc4O)c3ccc(O)c(c3)-c3c(O)cc(O)cc3[C@H](C(=O)O)NC5=O)nn2)C1=O (stereo not given in full) | 19 µM | ≤ 0.8 µM | 1.3 µM | ≤ 1.4 µM | > 20 µM | ≤ 0.8 µM | > 20 µM | 2 µM | 0.92 µM | ≥ 4 µM |  |  |  | 
8 | CC(N)C12CC3CC(CC(C3)C1)C2 (stereo not given) [RIMANTADINE] | > 500 µM |  | > 500 µM |  |  |  |  | > 500 µM | 0.2 µM | > 500 µM | > 500 µM | > 500 µM |  | 
9 | CCCCCCCCCCCCSC1=C(SCCCCCCCCCCCC)C(=O)N([C@H]2C(=O)N[C@@H]3Cc4ccc(c(Cl)c4)Oc4cc5cc(c4O)Oc4ccc(cc4Cl)[C@@H](O[C@@H]4O[C@H](CO)[C@@H](O)[C@H](O)[C@H]4NC(C)=O)[C@H]4NC(=O)[C@H](NC(O)[C@@H]5NC(=O)[C@@H](NC3=O)c3cc(O)cc(c3)Oc3cc2ccc3O)c2ccc(O)c(c2)-c2c(O)cc(O)cc2[C@H](C(=O)O)NC4=O)C1=O (stereo not given in full) | ≤ 1.1 µM | > 100 µM | > 100 µM | > 100 µM |  | > 100 µM |  | > 100 µM | > 100 µM | ≤ 4 µM | > 100 µM | > 100 µM |  | 
10 | NC12CC3CC(CC(C3)C1)C2 [AMANTADINE] | > 500 µM | 1.9 µM | > 500 µM |  |  |  |  | > 500 µM | 11 µM | > 500 µM | > 500 µM | > 500 µM |  | 
11 | CC(=O)N[C@H]1[C@H]([C@H](O)[C@H](O)CO)OC(C(=O)O)=C[C@@H]1N=C(N)N [ZANAMIVIR] | > 100 µM | 3.2 µM | 0.041 µM | 1.9 µM |  | 30 µM |  | 0.19 µM | 20 µM | > 100 µM | 0.0079 µM | 0.0062 µM |  | 
12 | CCCSC1=C(SCCC)C(=O)N([C@H]2C(=O)N[C@@H]3Cc4ccc(c(Cl)c4)Oc4cc5cc(c4O)Oc4ccc(cc4Cl)[C@@H](O[C@@H]4O[C@H](CO)[C@@H](O)[C@H](O)[C@H]4NC(C)=O)[C@H]4NC(=O)[C@H](NC(O)[C@@H]5NC(=O)[C@@H](NC3=O)c3cc(O)cc(c3)Oc3cc2ccc3O)c2ccc(O)c(c2)-c2c(O)cc(O)cc2[C@H](C(=O)O)NC4=O)C1=O (stereo not given in full) | 18 µM | > 100 µM | > 100 µM | 1.8 µM |  | 2 µM |  | > 100 µM | > 100 µM | 20 µM | > 100 µM | 7.2 µM |  | 
